High-throughput results (PubChem BioAssay)
Most compounds without a hit are left out; they make up all but 2.6% or so of the library.
IMP-1 inhibitor – blocks Pseudomonas aeruginosa IMP-1 metallo-beta-lactamase; purified IMP-1, nitrocefin hydrolysis, epi-absorbance fluorescence; 290,000 compounds, 0.45% hits; AID 1556; inhibition, % at 5.6 µM;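 active = inhibition above the mean plus 3 SD of all compounds in the same screening run, cut at about 4.5% in these data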;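 also: 0% = IMP-1 with DMSO and 100% = DMSO wells lacking enzyme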
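system = purified recombinant IMP-1 beta-lactamase | amount = 0.2 nM IMP-1, as dispensed | medium = HEPES buffer pH 7.1 with ZnSO4 and Brij 35 | times = 25 °C, 15 min preincubation, 25 min reaction | detection = plate fluorescence quenching by hydrolysis product, ex 480/em 530 nm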
VIM-2 inhibitor – blocks Pseudomonas aeruginosa VIM-2 metallo-beta-lactamase. 290,000 compounds, 0.89% hits. purified VIM-2, nitrocefin hydrolysis, epi-absorbance fluorescence. inhibition, % at 5.6 µM. AID 1527;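 active = inhibition above the mean of all tested compounds plus 3 SD, cutoff set per screening run, cut at about 7.5% in these data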;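 also: red hydrolysis product quenches plate fluorescence so inhibitors raise well fluorescence; 0% = enzyme with DMSO and 100% = DMSO without enzyme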
RanGTP-Impb inh – disruptors of Ran-importin-beta complex formation – biochemical, FRET, CFP-Ran, YFP-importin-beta, homogeneous, primary screen | cell-free CFP-Ran/YFP-importin-beta FRET ratio | inhibition, % (test concentration not listed) | 300,000 compounds, 1.1% hits;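 active = more than half of the replicate wells show a fall in the fluorescence ratio signal beyond about 16%, limit read from the data, passing the limit was not always enough; inconclusive = exactly half of the replicate wells pass the set limit; inactive = fewer than half of replicates pass the limit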;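 also: 0% = DMSO wells and 100% = Ran loaded with GDP instead of GTP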
Runt-CBFb FRET – Runt domain-CBFb interaction inhibition; inhibition, % at 20 µM; Q01196+Q13951; 220,000 compounds, 0.46% hits; Cerulean-Runt/Venus-CBFb FRET ratio 530/480, 1 h;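 active = inhibition over about 50% at 20 µM in the single-dose screen, limit read from the data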;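 also: 0% = DMSO wells and 100% = excess unlabeled CBFb competitor control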
Target sequence (Q01196 whole entry, looked up, the tested form may be a part): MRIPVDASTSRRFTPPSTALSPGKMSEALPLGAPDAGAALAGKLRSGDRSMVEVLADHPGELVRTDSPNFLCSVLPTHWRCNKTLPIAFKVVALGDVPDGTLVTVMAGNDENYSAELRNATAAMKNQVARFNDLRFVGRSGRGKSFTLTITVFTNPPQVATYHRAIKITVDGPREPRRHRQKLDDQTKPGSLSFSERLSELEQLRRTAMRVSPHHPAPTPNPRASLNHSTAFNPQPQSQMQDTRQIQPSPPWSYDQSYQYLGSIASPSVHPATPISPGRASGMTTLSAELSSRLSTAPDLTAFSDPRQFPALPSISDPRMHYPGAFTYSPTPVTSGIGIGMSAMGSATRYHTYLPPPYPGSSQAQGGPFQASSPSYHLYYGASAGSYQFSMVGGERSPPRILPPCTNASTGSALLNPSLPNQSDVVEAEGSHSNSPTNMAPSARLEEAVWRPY
Target sequence (Q13951 whole entry, looked up, the tested form may be a part): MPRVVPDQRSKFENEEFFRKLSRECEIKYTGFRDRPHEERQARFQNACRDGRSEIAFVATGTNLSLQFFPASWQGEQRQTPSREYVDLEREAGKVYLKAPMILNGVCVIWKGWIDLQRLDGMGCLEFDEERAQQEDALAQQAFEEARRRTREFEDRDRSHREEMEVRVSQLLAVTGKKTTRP
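Assay system: Cerulean-Runt domain fusion protein, energy donor; Signal: fluorescence energy transfer, 422 nm excitation, 530/480 nm emission; Timing: 1 h compound exposure, room temperature; Control set: unlabeled CBFb; Medium: Tris buffer pH 7.5 with salts and BSA; Compound: single test concentration of 20 µM, 1% DMSO final; Probe or stimulus: Venus-CBFb 100 nM.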
Runt-SMMHC FRET – blocks binding of human RUNX1 Runt domain to CBFb-SMMHC. inhibition, % at 20 µM. AID 1434. Cerulean-Runt/Venus-CBFb-SMMHC FRET ratio 530/480, 1 h. 220,000 compounds, 0.74% hits;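 active = mean inhibition across duplicate retests at 20 µM reaching about 50%, limit read from the data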;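 also: 0% = DMSO wells and 100% = wells with excess untagged CBFb-SMMHC; inhibitors lower the FRET ratio by blocking Runt binding to CBFb-SMMHC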
Starred values were filed as active, the others as inactive; u = inconclusive; x = not tested or not shown.

SMILES	IMP-1 inhibitor	VIM-2 inhibitor	RanGTP-Impb inh	Runt-CBFb FRET	Runt-SMMHC FRET
O=C1c2ccccc2-c2cccc(C(=O)N3CCN(C(=O)c4ccccc4)CC3)c21	-1.4	-1.0	0.1	-0.8	-3.3
Cc1ccc2nc(CSc3nc(C)cc(C)c3C#N)[nH]c2c1	-2.7	-1.4	29.0*	1.9	7.4
O=c1cc(N2CCc3ccccc32)[nH]c(=O)n1-c1ccc(Br)cc1	-3.3	-2.9	-7.1	7.1	7.3
Cc1ccccc1NC(=O)c1cn2c(nc3ccccc32)c(C#N)c1C	-2.6	-2.8	9.7	-56.3	81.1*
O=C(COC(=O)Cc1ccc(S(=O)(=O)N2CCCCC2)s1)Nc1ccc2c(c1)OCO2	-1.1	-2.9	-0.3	-1.8	-3.1
CCCCn1c(N)c(N(CC(C)C)C(=O)CCCc2nc3ccccc3s2)c(=O)[nH]c1=O	x	x	0.0	x	x
Cc1cccc(N(C)S(=O)(=O)c2nnc(NC(=O)c3ccco3)s2)c1	-1.4	-6.0	175.8*	x	x
Cc1c(Br)c(=O)oc2c(C)c(O)ccc12	-5.5	8.4*	32.8*	48.4	73.2*
O=Cc1cc(Br)c(OC(=O)N2CCOCC2)c(Br)c1	-0.3	0.2	4.2	x	x
CCSc1nc(N)c2c3c(sc2n1)CN(C)CC3	0.0	8.5*	5.3	1.9	18.0
O=C1NC(NS(=O)(=O)c2ccccc2)(C(F)(F)F)C(=O)N1c1cccc(Cl)c1 (stereo not given)	1.3	0.3	3.6	x	x
COc1ccc2c(c1)c1nnc(SCC(=O)NC3CC3)nc1n2C	-2.9	0.4	u	x	x
O=C(NCc1nnnn1-c1ccc(F)cc1)c1ccc([N+](=O)[O-])o1	x	x	-0.9	x	x
CN(C)c1ccc(/C=C/C(=O)c2ccccc2O)cc1	6.0*	-0.5	3.0	-23.7	-37.1
COC(=O)c1cc(N=C(N)N=C(N)N)cc(C(=O)OC)c1	-2.6	9.0*	-4.4	2.8	0.3
CCOCCCn1c(=NC(C)=O)c(C(=O)OCC)cc2c(=O)n3ccccc3nc21	-3.2	0.5	77.4*	51.7*	63.3*
Cc1ccc(NC(=O)CSc2ncc(S(=O)(=O)c3ccccc3)c(=O)[nH]2)cc1C	-5.2	-2.7	1.2	2.1	-5.1
Cc1ccc(NC(=O)CSc2nc3ccccc3c(=O)n2CCCC(=O)N2CCCC2)cc1	10.1*	0.8	-3.5	-8.2	-3.2
Cc1cc(NC(=O)CSc2nc3c([nH]c4ccccc43)c(=O)n2-c2ccccc2F)no1	-0.3	-0.3	x	x	x
Brc1ccc(-c2cn3nc4c(nc3n2)CCCC4)cc1	2.3	-0.6	61.1*	3.9	-5.5
N=c1c(C(=O)NC2CCCCC2)cc2c(=O)n3ccccc3nc2n1Cc1ccc(F)cc1	0.4	9.9*	159.0*	x	x
COc1ccc(Nc2nc(-c3ccncc3)nc3ccccc23)cc1	-1.7	11.0*	0.5	x	x
O=C(NN1C(=O)C2C(c3ccccc3)C=CC(c3ccccc3)C2C1=O)c1ccccc1 (stereo not given)	34.2*	1.9	-0.1	0.5	-6.7
Cc1nc2nc(-c3ccc(F)cc3)cn2nc1C	-3.9	-2.5	95.2*	x	x
CCn1nc(C)c(CN2CCC(Oc3ccc(C(=O)N4CCCC4)cc3)CC2)c1C	-1.9	-0.7	2.2	x	x
SMILES	IMP-1 inhibitor	VIM-2 inhibitor	RanGTP-Impb inh	Runt-CBFb FRET	Runt-SMMHC FRET
O=c1ccc2ccc(OCCOc3cccc(Cl)c3)cc2o1	-0.2	-1.5	2.0	x	x
N#CC1=C(N)SC(N)=C(C#N)C1c1ccc([N+](=O)[O-])cc1	-1.1	-0.2	-2.0	41.0	41.0
Cn1c(=O)c2c(ncn2Cc2ccccc2)n(C)c1=O	4.0	0.1	-4.3	0.5	1.2
CCN1C(=O)[C@H]2[C@@H](c3ccc(-c4cccc(Cl)c4)c(OC)c3)N[C@@](CC(C)C)(C(=O)OC)[C@H]2C1=O	x	x	5.8	x	x
CCN(C(=O)COC(=O)c1cccs1)c1c(N)n(Cc2ccccc2)c(=O)[nH]c1=O	x	x	4.4	x	x
C=CCNc1nc(NC(C)(C)CO)nc(OC)n1	-4.0	-2.1	6.8	1.3	-8.0
COc1cccc(/C=C2\Oc3cc(OCC(=O)N4Cc5ccccc5C[C@H]4C(=O)O)ccc3C2=O)c1	-0.8	9.8*	-2.7	x	x
Cc1c(Cc2ccccc2)c(=O)oc2cc(O)cc(O)c12	-2.7	-3.2	4.4	23.5	63.2*
CS(=O)(=O)N(CC(=O)Nc1cc(Cl)ccc1Cl)c1ccccc1	4.6*	-0.6	7.0	4.1	-1.6
O=C(/C=C/Nc1nccs1)C(F)(F)Cl	2.5	1.5	-3.9	44.7	70.9*
O=c1[nH]c(=O)n(Cc2ccccc2)c2c1CCC2	5.0*	1.0	-5.2	-2.7	-1.3
Cc1cccn2c(=O)c3cc(C(=O)NC4CCCCC4)c(=N)n(Cc4ccccc4)c3nc12	-2.3	1.5	186.0*	x	x
Cc1cccc(-c2nc(NCCCN(C)C)c3ccccc3n2)c1	-3.1	7.8*	0.0	x	x
O=C(O)C=C1C2CC3CC(C2)CC1C3	-6.0	-2.5	-1.9	-2.0	0.9
O=C(NCC1CCCN1S(=O)(=O)c1cccs1)c1c(F)cccc1F (stereo not given)	x	x	-7.1	x	x
COc1cc2sc3ccc(C#Cc4ccc(N)cc4)cc3c(=O)c2cc1OC	x	x	4.8	x	x
Cc1cc(C)n2c(=S)[nH]nc2n1	-2.8	10.7*	0.9	11.0	59.3*
COCCCN1C(=O)C(=O)/C(=C(/O)c2ccc(S(=O)(=O)N3CCOCC3)cc2)C1c1cccc(Cl)c1 (stereo not given)	-1.2	-0.3	1.2	x	x
Cc1cc(OCC(=O)NCCCN2CCCC2=O)c2c(C)c(C)c(=O)oc2c1	-1.4	4.9	0.5	x	x
Cc1cccc2cc3c(NC(=O)C(C)C)nn(C)c3nc12	-2.8	-1.9	46.6*	13.9	22.4
CC(C)(C)c1cnnn1-c1ccc(/C=N/Nc2ccc([N+](=O)[O-])cc2)cc1	-0.5	-1.8	33.8*	-27.5	-24.0
CN(C)C(CNC(=O)CCCN1C(=O)c2cccc3cccc(c23)C1=O)c1ccccc1 (stereo not given)	-4.4	9.2*	-6.5	x	x
NC(=O)c1nsc(C(=O)N(CCc2ccccc2)C(C(=O)NC2CCCC2)c2ccco2)c1N (stereo not given)	-3.7	-4.2	88.5*	4.3	5.7
N#CC1=C(N)Oc2cc(N)ccc2C1c1ccc(F)cc1F (stereo not given)	0.7	-1.1	124.7*	x	x
O=C(Oc1ccc2ccc(=O)oc2c1)c1ccccc1	-1.5	1.3	9.9	x	x
Cc1cc(C)cc(-n2ncc3c2CCCC3NC(=O)CCN2Cc3ccccc3C2=O)c1 (stereo not given)	-4.1	-1.0	-4.8	x	x
Nc1nonc1-n1nnc(C(=O)N/N=C/c2ccc(OCc3ccccc3)cc2)c1CNc1ccccc1	-1.7	-6.7	2.8	x	x
COc1ccc(OC)c(NC(=O)Nc2cc(C(=O)O)ccc2C)c1	-3.0	-1.7	-0.9	0.0	0.4
CCc1ccc(C2C(C#N)=C(N)Oc3cc(N)ccc32)cc1 (stereo not given)	-2.0	-2.1	95.5*	x	x
COc1ccc(-c2cc3c(=O)n(CC(=O)NCCCc4ccccc4)ncn3n2)cc1	14.8*	-0.2	-3.6	x	x
